Bioassay records from PubChem.
DAT uptake mod – modulates human dopamine transporter uptake under cocaine. Q01959. LLC-PK1 hDAT cells, [14C]-dopamine uptake with cocaine IC80; actives deviate in either direction. B-score at 10 µM. actives 1.3% (n = 110,000). AID 449768;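 active = Z score or B-score, a plate-position-corrected score, falls beyond the plate's 99.7% confidence bounds, in either direction; inactive = both scores lie inside the 99.7% bounds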
Target sequence (Q01959 whole entry, looked up): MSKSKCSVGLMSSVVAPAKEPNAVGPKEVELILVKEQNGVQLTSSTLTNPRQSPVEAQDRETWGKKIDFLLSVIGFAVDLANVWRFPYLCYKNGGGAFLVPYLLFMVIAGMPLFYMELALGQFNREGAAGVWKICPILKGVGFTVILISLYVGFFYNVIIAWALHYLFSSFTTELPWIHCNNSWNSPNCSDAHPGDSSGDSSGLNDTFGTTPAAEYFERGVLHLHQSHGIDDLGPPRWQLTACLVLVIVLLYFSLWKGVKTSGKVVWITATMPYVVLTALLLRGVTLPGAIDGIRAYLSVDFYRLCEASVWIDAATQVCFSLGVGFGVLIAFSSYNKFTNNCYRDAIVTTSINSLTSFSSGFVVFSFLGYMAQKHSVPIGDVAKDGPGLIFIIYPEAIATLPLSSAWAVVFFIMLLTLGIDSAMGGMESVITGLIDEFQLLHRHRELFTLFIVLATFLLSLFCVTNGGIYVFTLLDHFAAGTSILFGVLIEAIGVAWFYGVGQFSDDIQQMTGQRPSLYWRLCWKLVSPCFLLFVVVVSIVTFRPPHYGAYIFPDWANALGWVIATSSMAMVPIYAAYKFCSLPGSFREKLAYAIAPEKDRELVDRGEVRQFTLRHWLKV
Rev-RRE block – HIV Rev-RRE protein-RNA interaction inhibition. inhibition, % at 8 µM. actives 0.79% (n = 97,000). P05866. AID 704. Rev peptide-RRE RNA binding, FRET;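 active = inhibition above the screen-wide mean plus 3 SD, cut at about 35% in these data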
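Probe or stimulus: fluorescein-Rev peptide as binding partner; assay system: Cy5-tagged RRE RNA duplex with fluorescein-tagged Rev peptide; timing: 5 min compound–RNA preincubation, then 15 min with peptide, 25 °C; medium: HEPES pH 7.5 buffer with KCl, MgCl2, NaCl and EDTA; signal: fluorescein-to-Cy5 FRET, 480 nm excitation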
Cav32 inh – inhibitors of human Cav3.2 T-type calcium channel | Cav3.2-expressing cells, Fluo-4 calcium fluorescence FDSS; active compounds read low | B-score at 10 µM | actives 4% (n = 100,000);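 active = single-dose well whose peak fluorescence ratio is a statistical outlier from its plate by either plate-standardised score or position-corrected B-score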
EphB4 antag – EphB4-ephrin-B2 interaction antagonism | P54760 | EphB4 LBD / TNYL-RAW-Alexa532 peptide, fluorescence polarization | inhibition, % at 7 µM | actives 0.15% (n = 97,000) | AID 720;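 active = inhibition above the screen-wide mean inhibition plus 3 SD, cut at about 15% in these data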
Large screens that a line does not name were inactive; [ ] = remark or other dose. Sampled rows, rich in hits. Any-hit rate of the full collection: about 5.4%.

Cc1cccc(C)c1NC(=O)COc1cccc(/C=N/NC(=O)C(=O)NCc2ccccc2)c1	none
CCOC(=O)C1CCCN(c2nc3ccccc3nc2C(C#N)C(=O)NCc2ccccc2)C1 (stereo unspecified)	none
O=C(NC(=S)N(Cc1ccccc1)Cc1ccccc1)c1ccccc1F	Cav32 inh -6.16
CCNc1cc(=O)n(C)c(=O)n1C	none (no result: Cav32 inh)
Cc1ccc(NC(=O)N2CCC(O)(c3ccc(Cl)cc3)CC2)cc1	Cav32 inh -4.3
O=C(Nc1cc(C(F)(F)F)cc(C(F)(F)F)c1)c1ccc(Cn2cc(C(F)(F)F)ccc2=O)cc1	Cav32 inh -6.67 (no result: DAT uptake mod)
CC(C)(C)/C(O)=C(/C#N)c1nc2ccccc2[nH]1	none (no result: Cav32 inh)
CC(C)c1cc(=O)oc2c3c4c(cc12)CCCN4CCC3	Cav32 inh -3.9 (no result: Rev-RRE block, EphB4 antag)
CCOC(=O)C1CCN(S(=O)(=O)Cc2ccccc2)C1=O (stereo unspecified)	EphB4 antag 15
COc1cccc(SCc2noc(C(=O)NCC3CC3)c2C(=O)NCC2CC2)c1	none (no result: Rev-RRE block, EphB4 antag)
CCOC(=O)c1cc2c(=O)n3cccc(C)c3nc2n(CC2CCCO2)c1=NC(C)=O (stereo unspecified)	Cav32 inh 5.1
Clc1cccc(Cl)c1CSc1cc2c(nn1)-c1ccccc1CC2	Cav32 inh -3.95
CCCCOC(=O)n1c(=O)oc2cc(S(=O)(=O)N3CCCCC3)ccc21	Cav32 inh -4.81
CS(=O)(=O)n1nc(-c2ccc(Cl)cc2)nc1SCc1ccccc1	none
CS(=O)(=O)N(Cc1ccccc1)c1ccccc1C(=O)N1CCN(c2ccccc2)CC1	none
Cc1ccc(-c2nnn(CC(=O)N(c3ccccc3)C(C(=O)NCC3CCCO3)c3ccc(Cl)cc3)n2)cc1 (stereo unspecified)	Cav32 inh -4.65
O=[N+]([O-])c1ccccc1N/N=C/c1c[nH]c2ccccc12	none
CC1(C)CC2CC(C)(CN2C(=O)COC(=O)c2ccc(Cl)cc2N)C1 (stereo unspecified)	none
O=S(=O)(NCCCCCNS(=O)(=O)c1ccc(F)cc1)c1ccc(F)cc1	Cav32 inh -5.75
CCO[C@@H]1OC(C(=O)NCc2nc3ccccc3[nH]2)=C[C@H](c2coc3ccccc3c2=O)[C@H]1CCCO	none (no result: Rev-RRE block, EphB4 antag)
O=C(NCCc1ccccc1)c1ccc2nc(-c3ccco3)c(-c3ccco3)nc2c1	Cav32 inh -11
N#CC1=C(N)N(c2ccccc2)C(c2cccc([N+](=O)[O-])c2)C1(C#N)C#N (stereo unspecified)	Cav32 inh -6.64
CCOC(=O)/C=C1\SCC(=O)N1CC(O)CN1C(=O)CS/C1=C\C(=O)OCC	none
CC(C)OCCCn1c(=N)c(C(N)=S)cc2c(=O)n3ccccc3nc21	Rev-RRE block 66
CCS(=O)(=O)c1ccc2oc(SCC(=O)NC34CC5CC(CC(C5)C3)C4)nc2c1	Cav32 inh -7.2
CC(=O)O[C@H]1CC[C@]2(C)[C@H]3CC=C4[C@@H]5[C@@H](C)[C@H](C)CC[C@]5(C(=O)O)CC[C@@]4(C)[C@]3(C)CC[C@H]2C1(C)C	none (no result: Rev-RRE block, EphB4 antag)
Cc1cc(Nc2ccccc2)n(-c2ccccc2)n1	Cav32 inh -8.36
Cc1occc1-c1nnc(SCC(=O)Nc2ccccc2-c2ccccc2)n1C	none
CC(C)(C(=O)c1ccccc1)/[N+]([O-])=C/c1ccc(Br)cc1	none
CCn1c(C(=O)N2CCC(C(=O)NCc3ccc4c(c3)OCO4)CC2)cc2sccc21	Cav32 inh -5.9 (no result: Rev-RRE block, EphB4 antag)
Cc1cccc(N2CCN(C(=O)c3cccc(N4C(=O)C5CC=CC(C)C5C4=O)c3)CC2)c1C (stereo unspecified)	none
Cc1cc(C)cc(NC(=S)NCCN2CCOCC2)c1	none
COc1ccccc1NS(=O)(=O)c1cc([N+](=O)[O-])ccc1N/N=C/c1c[nH]c2ccccc12	Rev-RRE block 63.9[fluorescence artefact?]
CCCCn1c(CN2CCN(c3ccccc3)CC2)nc2c1c(=O)n(C)c(=O)n2C	none
CCOC(=O)c1ccc(N2C(=O)C3CC=CCC3C2=O)cc1 (stereo unspecified)	DAT uptake mod 7.9
O=C(c1ccco1)N1CCN(CC(O)Cn2c3ccccc3c3ccccc32)CC1 (stereo unspecified)	Cav32 inh -4.84
CCN(Cc1ccncc1)S(=O)(=O)c1ccc(C(C)=O)cc1	none (no result: Rev-RRE block, EphB4 antag)
COc1ccc(C2NC(=O)NC(C)=C2C(=O)OCc2ccc3c(c2)OCO3)cc1OC (stereo unspecified)	none
COc1ccc(/C=C2/C(=O)N=C(N)N2C)cc1OC	none
CC1(C)Cc2noc(N)c2C(C)(C)N1O	none
S=C(Nc1ccccc1)N1CCN(C2CCCCC2)CC1	none
CC(C)CCNC(=O)c1onc(CSc2ccccc2)c1C(=O)NCCC(C)C	none (no result: Rev-RRE block, EphB4 antag)
CCOC(=O)N1CCC(n2c(SCC(=O)N3CCC(C)CC3)nc3ccccc3c2=O)CC1	none
O=C(C1=C[C@@H](c2csc3ccccc23)C[C@@H](OCCCCO)O1)N1CCN(Cc2ccc3c(c2)OCO3)CC1	none (no result: Rev-RRE block, EphB4 antag)
CCOC(=O)C(C)c1ccc2cc(OC)ccc2c1 (stereo unspecified)	DAT uptake mod -4.22
O=C(NCC1COc2ccccc2O1)C1C2C=CC3(CN(Cc4ccccc4Cl)C(=O)C13)O2 (stereo unspecified)	Cav32 inh -8.7 (no result: Rev-RRE block, EphB4 antag)
O=C1c2ccccc2N2C(=O)c3ccccc3C2N1O (stereo unspecified)	none
CC(C)C[C@H](NC(=O)c1nc[nH]c1C(=O)N1CCN(C(=O)OC(C)(C)C)CC1)C(=O)OC(C)(C)C	none (no result: Rev-RRE block, EphB4 antag)
O=C(CN(Cc1ccc(F)cc1)C(=O)c1ccco1)NCc1ccc(F)cc1	none
O/N=C1\CCc2cc(Cl)ccc21	Cav32 inh 2.4
Cc1sc2nc(CN(C(=O)c3cccs3)C3CCCC3)[nH]c(=O)c2c1C	Cav32 inh -4.8
O=C(CCS(=O)(=O)c1ccc(Br)cc1)N1CCN(c2ccccc2Cl)CC1	Cav32 inh -5.66
Cc1ccc(N2C(=O)CC(Sc3ncn[nH]3)C2=O)cc1C (stereo unspecified)	DAT uptake mod -3.1
COc1ccc(/C=C/C(=O)NCC(=O)N/N=C/c2cc(Br)ccc2OC)cc1	none
CCCOC(=O)C(C)n1cnc2sc(C)c(C)c2c1=O (stereo unspecified)	EphB4 antag 16
Cn1ccnc1Sc1nc2ccccc2nc1NS(=O)(=O)c1ccccc1	none (no result: Rev-RRE block, EphB4 antag)
Nc1nc(CN2CCN(c3ccc(F)cc3)CC2)nc(N2CCCc3ccccc32)n1	DAT uptake mod -2.65
Cc1nnc(-c2cnn(C)c2N)n1Cc1cccc(Cl)c1	none
CC1Cc2ccccc2N1C(=O)CSc1nnc(-c2ccccc2)c(-c2ccccc2)n1 (stereo unspecified)	none
CCOC(=O)CSc1nnc(SCCN2C(=O)c3ccccc3C2=O)s1	none (no result: DAT uptake mod, Cav32 inh)
N#Cc1cc2c(nc1SCC(=O)Nc1sc3c(c1C#N)CCC3)CCCCCC2	DAT uptake mod 2.6
O=C(NC1CCCCC1)C(c1cccs1)N(C(=O)c1ccco1)c1ccc2c(c1)OCCO2 (stereo unspecified)	none
O=C(Nn1cnnc1)c1ccccc1-c1ccccc1	none
